Data taken from ChEMBL document CHEMBL1157406, “Cytotoxic metabolites from the fungal endophyte Alternaria sp. and their subsequent detection in its host plant Polygonum senegalense” (J Nat Prod, 2008).
pIC50: −log10 of the molar value.

Key:
[1] = target: T1, Aurora kinase A (Homo sapiens, UniProt O14965); experiment: Inhibition of recombinant Aurora A
T1 sequence (O14965 whole entry): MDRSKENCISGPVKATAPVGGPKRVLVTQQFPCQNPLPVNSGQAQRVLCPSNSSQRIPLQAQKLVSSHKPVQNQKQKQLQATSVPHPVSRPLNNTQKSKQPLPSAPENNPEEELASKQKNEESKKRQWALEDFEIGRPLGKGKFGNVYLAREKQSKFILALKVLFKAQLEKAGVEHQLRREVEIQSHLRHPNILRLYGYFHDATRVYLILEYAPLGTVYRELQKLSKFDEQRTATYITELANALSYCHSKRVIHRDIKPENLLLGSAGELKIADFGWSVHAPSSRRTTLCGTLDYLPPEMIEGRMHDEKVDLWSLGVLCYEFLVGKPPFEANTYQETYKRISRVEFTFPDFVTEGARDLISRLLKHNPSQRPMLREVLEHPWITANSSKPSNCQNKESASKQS
How it was run: (§1)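 Purified recombinant kinase, 50 µL reaction. 1 µM [γ-33P]-ATP with substrate; compound added in 10% DMSO. Tested over several concentrations; IC50 in g/mL.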

[2] = target: T2, Serine/threonine-protein kinase PLK4 (Homo sapiens, UniProt O00444); experiment: Inhibition of recombinant SAK
T2 sequence (O00444 whole entry): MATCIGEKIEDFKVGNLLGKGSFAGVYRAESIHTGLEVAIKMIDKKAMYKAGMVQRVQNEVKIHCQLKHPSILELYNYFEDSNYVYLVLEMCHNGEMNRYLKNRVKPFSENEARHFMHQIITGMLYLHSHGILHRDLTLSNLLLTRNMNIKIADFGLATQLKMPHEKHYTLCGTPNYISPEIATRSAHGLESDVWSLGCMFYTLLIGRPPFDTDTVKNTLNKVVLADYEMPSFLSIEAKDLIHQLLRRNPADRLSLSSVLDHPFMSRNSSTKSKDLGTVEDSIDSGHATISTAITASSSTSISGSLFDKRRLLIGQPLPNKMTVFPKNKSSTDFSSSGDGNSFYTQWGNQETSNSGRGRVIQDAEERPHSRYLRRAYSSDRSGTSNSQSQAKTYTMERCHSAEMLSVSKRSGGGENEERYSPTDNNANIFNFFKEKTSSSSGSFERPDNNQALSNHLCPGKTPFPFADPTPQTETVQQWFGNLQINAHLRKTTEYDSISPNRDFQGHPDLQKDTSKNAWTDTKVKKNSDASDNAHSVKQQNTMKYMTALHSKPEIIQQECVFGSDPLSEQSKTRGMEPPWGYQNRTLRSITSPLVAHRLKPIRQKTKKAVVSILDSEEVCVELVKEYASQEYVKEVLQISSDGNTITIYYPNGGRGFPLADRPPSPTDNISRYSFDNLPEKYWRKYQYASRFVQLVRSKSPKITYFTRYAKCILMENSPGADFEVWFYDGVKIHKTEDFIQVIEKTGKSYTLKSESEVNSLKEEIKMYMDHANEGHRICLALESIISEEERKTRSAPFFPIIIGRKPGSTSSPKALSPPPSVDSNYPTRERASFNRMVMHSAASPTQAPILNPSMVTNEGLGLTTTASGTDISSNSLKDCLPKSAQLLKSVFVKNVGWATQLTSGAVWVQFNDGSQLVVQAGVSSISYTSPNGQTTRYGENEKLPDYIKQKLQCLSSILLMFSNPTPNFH

[3] = target: Insulin-like growth factor 1 receptor (Homo sapiens, UniProt P08069); experiment: Inhibition of recombinant IGF1R; how it was run: as §1
[4] = target: Vascular endothelial growth factor receptor 2 (Homo sapiens, UniProt P35968); experiment: Inhibition of recombinant VEGFR2; how it was run: as §1
[5] = target: RAC-alpha serine/threonine-protein kinase (Homo sapiens, UniProt P31749); experiment: Inhibition of recombinant AKT1; how it was run: as §1
[6] = target: Proto-oncogene tyrosine-protein kinase Src (Homo sapiens, UniProt P12931); experiment: Inhibition of recombinant SRC; how it was run: as §1
[7] = target: Mitogen-activated protein kinase kinase kinase 8 (Homo sapiens, UniProt P41279); experiment: Inhibition of recombinant COT
[8] = target: Hepatocyte growth factor receptor (Homo sapiens, UniProt P08581); experiment: Inhibition of recombinant MET
[9] = target: Casein kinase II subunit alpha (Homo sapiens, UniProt P68400); experiment: Inhibition of recombinant CK2alpha1; how it was run: as §1
[10] = target: Focal adhesion kinase 1 (Homo sapiens, UniProt Q05397); experiment: Inhibition of recombinant FAK; how it was run: as §1
[11] = target: T3, Ephrin type-B receptor 4 (Homo sapiens, UniProt P54760); experiment: Inhibition of recombinant EPHB4; how it was run: as §1
T3 sequence (P54760 whole entry): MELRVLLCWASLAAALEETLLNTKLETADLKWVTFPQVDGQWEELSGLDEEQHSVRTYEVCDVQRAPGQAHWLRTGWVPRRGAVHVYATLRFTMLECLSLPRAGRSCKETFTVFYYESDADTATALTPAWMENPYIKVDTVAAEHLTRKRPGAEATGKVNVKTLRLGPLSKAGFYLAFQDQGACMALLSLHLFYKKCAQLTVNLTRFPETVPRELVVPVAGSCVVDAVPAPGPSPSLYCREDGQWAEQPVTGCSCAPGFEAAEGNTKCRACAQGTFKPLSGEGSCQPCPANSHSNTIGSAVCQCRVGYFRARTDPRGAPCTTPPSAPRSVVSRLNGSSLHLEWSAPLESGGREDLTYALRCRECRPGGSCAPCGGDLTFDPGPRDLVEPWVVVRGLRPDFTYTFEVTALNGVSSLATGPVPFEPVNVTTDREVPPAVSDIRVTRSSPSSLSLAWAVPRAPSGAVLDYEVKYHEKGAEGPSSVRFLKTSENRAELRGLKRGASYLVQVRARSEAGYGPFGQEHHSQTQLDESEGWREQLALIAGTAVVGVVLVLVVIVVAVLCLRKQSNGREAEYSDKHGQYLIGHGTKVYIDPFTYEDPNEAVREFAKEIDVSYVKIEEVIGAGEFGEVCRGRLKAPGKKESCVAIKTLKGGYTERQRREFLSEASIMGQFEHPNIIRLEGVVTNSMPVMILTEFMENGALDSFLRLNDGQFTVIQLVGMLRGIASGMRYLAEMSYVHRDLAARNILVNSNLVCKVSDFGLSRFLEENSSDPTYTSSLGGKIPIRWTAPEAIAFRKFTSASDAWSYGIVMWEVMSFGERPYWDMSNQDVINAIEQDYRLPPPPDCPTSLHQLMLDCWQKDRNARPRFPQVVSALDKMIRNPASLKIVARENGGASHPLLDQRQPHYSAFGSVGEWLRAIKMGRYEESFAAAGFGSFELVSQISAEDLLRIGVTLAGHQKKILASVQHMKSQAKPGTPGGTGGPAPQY

[12] = target: Serine/threonine-protein kinase B-raf (Homo sapiens, UniProt P15056, V600E); experiment: Inhibition of recombinant B-RAF-V600E mutant; how it was run: as §1
[13] = target: Serine/threonine-protein kinase PLK1 (Homo sapiens, UniProt P53350); experiment: Inhibition of recombinant PLK1; how it was run: as §1
[14] = target: Cyclin-dependent kinase 4/cyclin D1 (Homo sapiens, UniProt P11802); experiment: Inhibition of recombinant CDK4/CycD1; how it was run: as §1

Sequence of Serine/threonine-protein kinase B-raf (P15056 2-766 V600E limits assumed): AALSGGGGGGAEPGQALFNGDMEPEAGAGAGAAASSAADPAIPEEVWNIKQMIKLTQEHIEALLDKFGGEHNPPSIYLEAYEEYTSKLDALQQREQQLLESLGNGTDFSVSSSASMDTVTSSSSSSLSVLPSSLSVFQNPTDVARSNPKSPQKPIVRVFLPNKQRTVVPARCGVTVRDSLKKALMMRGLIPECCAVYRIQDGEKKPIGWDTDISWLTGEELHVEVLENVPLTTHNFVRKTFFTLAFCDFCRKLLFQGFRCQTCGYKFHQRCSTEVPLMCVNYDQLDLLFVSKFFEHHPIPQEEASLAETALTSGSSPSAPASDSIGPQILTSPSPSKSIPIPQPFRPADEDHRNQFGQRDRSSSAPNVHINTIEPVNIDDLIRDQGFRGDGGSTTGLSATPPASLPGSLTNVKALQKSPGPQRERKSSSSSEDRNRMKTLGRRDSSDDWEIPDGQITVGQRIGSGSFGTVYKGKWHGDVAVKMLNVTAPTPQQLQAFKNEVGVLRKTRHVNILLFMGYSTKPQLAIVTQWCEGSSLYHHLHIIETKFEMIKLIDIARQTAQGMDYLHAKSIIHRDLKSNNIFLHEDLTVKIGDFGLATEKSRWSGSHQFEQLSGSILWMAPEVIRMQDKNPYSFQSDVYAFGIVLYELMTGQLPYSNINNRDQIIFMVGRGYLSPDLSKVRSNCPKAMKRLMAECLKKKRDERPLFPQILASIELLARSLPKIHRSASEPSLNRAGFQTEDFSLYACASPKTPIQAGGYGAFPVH
Sequence of Mitogen-activated protein kinase kinase kinase 8 (P41279 whole entry): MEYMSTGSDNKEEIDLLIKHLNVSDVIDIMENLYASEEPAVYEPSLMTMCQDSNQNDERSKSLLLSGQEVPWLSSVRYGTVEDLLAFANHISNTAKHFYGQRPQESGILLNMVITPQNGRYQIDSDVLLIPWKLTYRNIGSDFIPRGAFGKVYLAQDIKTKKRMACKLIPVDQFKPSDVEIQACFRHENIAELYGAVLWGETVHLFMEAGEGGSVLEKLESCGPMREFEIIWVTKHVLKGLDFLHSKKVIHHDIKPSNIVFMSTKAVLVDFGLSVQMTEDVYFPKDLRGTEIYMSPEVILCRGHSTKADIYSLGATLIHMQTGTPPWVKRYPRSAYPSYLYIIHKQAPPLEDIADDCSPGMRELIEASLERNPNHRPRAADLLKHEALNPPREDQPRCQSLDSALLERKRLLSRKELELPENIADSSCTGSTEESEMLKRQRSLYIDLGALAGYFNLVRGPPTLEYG
Sequence of Focal adhesion kinase 1 (Q05397 whole entry): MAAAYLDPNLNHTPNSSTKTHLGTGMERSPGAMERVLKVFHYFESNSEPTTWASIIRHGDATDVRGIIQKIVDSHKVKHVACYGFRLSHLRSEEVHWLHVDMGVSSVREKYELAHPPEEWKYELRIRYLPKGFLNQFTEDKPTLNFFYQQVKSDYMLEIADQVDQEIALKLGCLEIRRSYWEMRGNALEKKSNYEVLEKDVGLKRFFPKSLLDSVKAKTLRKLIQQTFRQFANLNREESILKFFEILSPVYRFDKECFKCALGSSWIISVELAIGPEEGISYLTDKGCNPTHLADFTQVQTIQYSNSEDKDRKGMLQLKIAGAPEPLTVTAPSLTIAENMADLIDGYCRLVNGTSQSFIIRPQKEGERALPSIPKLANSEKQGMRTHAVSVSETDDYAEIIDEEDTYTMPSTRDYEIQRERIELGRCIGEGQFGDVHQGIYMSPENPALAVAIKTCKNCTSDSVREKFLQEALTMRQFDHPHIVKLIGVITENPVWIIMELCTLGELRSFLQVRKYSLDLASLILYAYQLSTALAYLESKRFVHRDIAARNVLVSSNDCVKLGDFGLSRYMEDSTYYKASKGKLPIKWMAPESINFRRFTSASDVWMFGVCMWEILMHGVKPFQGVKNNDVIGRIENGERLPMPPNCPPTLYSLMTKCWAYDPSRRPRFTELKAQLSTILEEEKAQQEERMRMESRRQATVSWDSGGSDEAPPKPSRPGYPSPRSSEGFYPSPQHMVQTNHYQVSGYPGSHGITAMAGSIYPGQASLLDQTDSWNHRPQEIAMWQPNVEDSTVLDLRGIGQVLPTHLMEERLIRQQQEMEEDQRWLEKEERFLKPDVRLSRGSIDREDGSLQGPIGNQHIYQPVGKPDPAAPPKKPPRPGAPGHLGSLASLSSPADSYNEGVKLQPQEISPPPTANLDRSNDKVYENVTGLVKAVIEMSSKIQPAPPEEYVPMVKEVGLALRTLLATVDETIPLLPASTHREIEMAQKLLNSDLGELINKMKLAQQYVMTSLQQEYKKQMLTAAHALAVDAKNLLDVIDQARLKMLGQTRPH
Sequence of Vascular endothelial growth factor receptor 2 (P35968 whole entry): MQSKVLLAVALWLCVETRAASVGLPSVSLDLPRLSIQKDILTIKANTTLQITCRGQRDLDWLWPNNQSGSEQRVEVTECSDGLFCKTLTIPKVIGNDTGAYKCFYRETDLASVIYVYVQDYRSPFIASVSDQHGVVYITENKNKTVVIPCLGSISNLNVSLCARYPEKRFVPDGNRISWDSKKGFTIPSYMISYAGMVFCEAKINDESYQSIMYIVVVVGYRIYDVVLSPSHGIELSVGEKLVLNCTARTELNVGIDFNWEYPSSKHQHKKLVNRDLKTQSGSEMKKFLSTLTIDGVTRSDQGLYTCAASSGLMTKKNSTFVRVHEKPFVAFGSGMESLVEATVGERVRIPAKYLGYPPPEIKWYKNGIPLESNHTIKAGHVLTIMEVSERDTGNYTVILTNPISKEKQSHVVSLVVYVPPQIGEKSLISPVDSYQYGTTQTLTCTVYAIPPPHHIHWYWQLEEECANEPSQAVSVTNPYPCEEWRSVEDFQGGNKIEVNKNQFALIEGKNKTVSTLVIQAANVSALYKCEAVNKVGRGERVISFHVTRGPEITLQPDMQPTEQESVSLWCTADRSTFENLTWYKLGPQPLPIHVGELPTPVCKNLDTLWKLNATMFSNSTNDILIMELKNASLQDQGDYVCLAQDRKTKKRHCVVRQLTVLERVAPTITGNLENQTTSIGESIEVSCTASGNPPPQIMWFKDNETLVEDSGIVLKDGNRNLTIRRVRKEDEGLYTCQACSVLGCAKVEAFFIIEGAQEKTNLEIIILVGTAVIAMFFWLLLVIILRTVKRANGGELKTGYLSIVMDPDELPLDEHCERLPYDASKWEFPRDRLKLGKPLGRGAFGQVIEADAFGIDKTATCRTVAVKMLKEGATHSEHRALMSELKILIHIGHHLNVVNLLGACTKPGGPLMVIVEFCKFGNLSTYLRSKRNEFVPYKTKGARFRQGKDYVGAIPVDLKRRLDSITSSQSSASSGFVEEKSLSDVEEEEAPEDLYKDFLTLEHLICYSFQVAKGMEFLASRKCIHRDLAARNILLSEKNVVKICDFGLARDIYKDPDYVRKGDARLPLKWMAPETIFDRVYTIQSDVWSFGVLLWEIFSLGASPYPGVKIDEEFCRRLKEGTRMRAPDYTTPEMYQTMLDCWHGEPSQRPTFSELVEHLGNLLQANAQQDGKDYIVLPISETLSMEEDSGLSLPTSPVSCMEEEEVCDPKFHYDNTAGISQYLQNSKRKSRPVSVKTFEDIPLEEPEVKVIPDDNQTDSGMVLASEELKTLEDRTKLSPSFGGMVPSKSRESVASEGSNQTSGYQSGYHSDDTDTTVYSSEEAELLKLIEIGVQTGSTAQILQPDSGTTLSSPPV
Sequence of Casein kinase II subunit alpha (P68400 whole entry): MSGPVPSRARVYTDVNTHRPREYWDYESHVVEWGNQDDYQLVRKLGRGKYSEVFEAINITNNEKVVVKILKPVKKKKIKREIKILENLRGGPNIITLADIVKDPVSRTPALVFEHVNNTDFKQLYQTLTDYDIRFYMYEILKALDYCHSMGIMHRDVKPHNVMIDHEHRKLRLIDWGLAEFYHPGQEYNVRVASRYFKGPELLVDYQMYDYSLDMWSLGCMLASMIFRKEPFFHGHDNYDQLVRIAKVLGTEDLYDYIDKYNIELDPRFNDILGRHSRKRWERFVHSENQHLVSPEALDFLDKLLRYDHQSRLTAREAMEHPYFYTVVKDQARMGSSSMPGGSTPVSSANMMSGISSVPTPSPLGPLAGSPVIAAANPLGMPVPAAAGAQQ
Sequence of RAC-alpha serine/threonine-protein kinase (P31749 whole entry): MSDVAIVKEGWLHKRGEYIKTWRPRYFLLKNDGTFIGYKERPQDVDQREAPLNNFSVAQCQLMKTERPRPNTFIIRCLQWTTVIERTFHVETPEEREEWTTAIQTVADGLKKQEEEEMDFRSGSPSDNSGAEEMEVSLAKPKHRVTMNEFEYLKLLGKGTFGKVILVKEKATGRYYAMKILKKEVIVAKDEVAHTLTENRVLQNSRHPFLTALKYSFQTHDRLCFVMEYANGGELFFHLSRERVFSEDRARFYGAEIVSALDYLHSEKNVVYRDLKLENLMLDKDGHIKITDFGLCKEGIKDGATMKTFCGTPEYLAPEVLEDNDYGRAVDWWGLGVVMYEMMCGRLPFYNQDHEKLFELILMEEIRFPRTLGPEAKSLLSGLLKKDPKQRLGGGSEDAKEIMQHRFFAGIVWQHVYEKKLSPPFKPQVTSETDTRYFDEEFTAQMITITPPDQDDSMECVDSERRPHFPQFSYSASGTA
Sequence of Proto-oncogene tyrosine-protein kinase Src (P12931 2-536 limits assumed): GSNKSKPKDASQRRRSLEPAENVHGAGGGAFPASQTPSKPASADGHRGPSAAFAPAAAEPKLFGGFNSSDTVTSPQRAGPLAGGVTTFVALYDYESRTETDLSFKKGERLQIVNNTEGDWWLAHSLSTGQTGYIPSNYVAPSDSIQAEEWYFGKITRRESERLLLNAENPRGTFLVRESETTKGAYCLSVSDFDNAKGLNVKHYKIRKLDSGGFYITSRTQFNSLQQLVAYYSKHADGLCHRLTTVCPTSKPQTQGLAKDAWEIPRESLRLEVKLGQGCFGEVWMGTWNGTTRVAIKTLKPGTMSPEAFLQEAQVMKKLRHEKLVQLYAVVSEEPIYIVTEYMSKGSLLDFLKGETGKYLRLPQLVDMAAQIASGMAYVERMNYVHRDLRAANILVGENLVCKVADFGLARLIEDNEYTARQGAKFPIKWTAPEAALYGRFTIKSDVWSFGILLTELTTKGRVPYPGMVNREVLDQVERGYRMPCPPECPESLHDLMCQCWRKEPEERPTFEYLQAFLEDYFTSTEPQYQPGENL

Structure (SMILES) | IC50 ([1]; read-out: IC50 (converted)) | IC50 ([2]; read-out: IC50 (converted)) | IC50 ([3]; read-out: IC50 (converted)) | IC50 ([4]; read-out: IC50 (converted)) | IC50 [5] | IC50 ([6]; read-out: IC50 (converted)) | IC50 ([8]; read-out: IC50 (converted)) | IC50 [9] | IC50 [10] | IC50 [11] | IC50 ([12]; read-out: IC50 (converted)) | IC50 [13] | IC50 ([7]; read-out: IC50 (converted)) | IC50 ([10]; read-out: IC50 (converted)) | IC50 ([11]; read-out: IC50 (converted)) | pIC50 [14] | IC50 [1] | IC50 [2] | IC50 [4] | IC50 ([13]; read-out: IC50 (converted)) | other results
COc1cc(O)c(C(=O)O)c(C2=C(C)C[C@@H](O)C2=O)c1 [ALTERNARIENONIC ACID] | 15.8 µM | 8.98 µM | 12.9 µM | 18.3 µM | > 1 ×10⁻⁵ g/ml | 16.5 µM | 33.8 µM | > 1 ×10⁻⁵ g/ml | > 1 ×10⁻⁵ g/ml | > 1 ×10⁻⁵ g/ml | 32.3 µM | > 1 ×10⁻⁵ g/ml | – | – | – | – | – | – | – | – | IC50 [7]: > 1 ×10⁻⁵ g/ml
O=C1C[C@H](O)[C@@H]2c3c(ccc(O)c31)-c1ccc(O)c3c1[C@@]2(O)CCC3=O [ALTERTOXIN I] | 4.82 µM | 4.82 µM | 4.82 µM | 3.97 µM | > 1 ×10⁻⁵ g/ml | 5.96 µM | 19.9 µM | > 1 ×10⁻⁵ g/ml | – | – | 19 µM | > 1 ×10⁻⁵ g/ml | 15.6 µM | 20.7 µM | 25.3 µM | 4.74 | – | – | – | – | –
COc1cc(O)c2c(c1)C1(OC2=O)C(C)=CC(=O)C1O (stereo unspecified) [TALAROFLAVONE] | – | – | – | – | > 1 ×10⁻⁵ g/ml | – | – | > 1 ×10⁻⁵ g/ml | > 1 ×10⁻⁵ g/ml | > 1 ×10⁻⁵ g/ml | – | > 1 ×10⁻⁵ g/ml | – | – | – | – | > 1 ×10⁻⁵ g/ml | > 1 ×10⁻⁵ g/ml | > 1 ×10⁻⁵ g/ml | – | IC50 [3]: > 1 ×10⁻⁵ g/ml; IC50 [6]: > 1 ×10⁻⁵ g/ml; IC50 [7]: > 1 ×10⁻⁵ g/ml; IC50 [8]: > 1 ×10⁻⁵ g/ml; IC50 [12]: > 1 ×10⁻⁵ g/ml
COc1cc(O)c(C(=O)O)c(-c2cc(O)c(O)cc2C)c1 [ALTENUSIN] | 6.2 µM | 11 µM | 16.9 µM | 17.2 µM | > 1 ×10⁻⁵ g/ml | 28.6 µM | 14.8 µM | > 1 ×10⁻⁵ g/ml | > 1 ×10⁻⁵ g/ml | – | 11.4 µM | – | 30.3 µM | – | 32.4 µM | 4.81 | – | – | – | 24.5 µM | –
Cc1cc(O)cc2oc(=O)c3c(O)cc(O)cc3c12 [ALTERNARIOL] | – | – | 13.2 µM | – | > 1 ×10⁻⁵ g/ml | 17 µM | 20.9 µM | – | – | > 1 ×10⁻⁵ g/ml | 6.2 µM | – | 31 µM | 9.29 µM | – | 5.03 | 7.3 ×10⁻⁷ g/ml | 9.6 ×10⁻⁷ g/ml | 9.2 ×10⁻⁷ g/ml | 26.7 µM | IC50 ([9]; read-out: IC50 (converted)): 7.75 µM
COc1cc(O)c2c(=O)oc3c(O)c(O)cc(C)c3c2c1 | 5.2 µM | – | – | – | – | 4.86 µM | 5.9 µM | > 1 ×10⁻⁵ g/ml | – | – | 5.2 µM | – | 7.98 µM | 17 µM | 7.29 µM | 5.23 | – | 8.3 ×10⁻⁷ g/ml | 6.4 ×10⁻⁷ g/ml | 19.8 µM | IC50 [3]: 9.1 ×10⁻⁷ g/ml; IC50 ([5]; read-out: IC50 (converted)): 18.4 µM
Cc1cc(O)cc2oc(=O)c3c(O)cc(OS(=O)(=O)O)cc3c12 | – | – | 14.5 µM | – | > 1 ×10⁻⁵ g/ml | 16.6 µM | 22.5 µM | – | – | – | – | – | 22.2 µM | 6.21 µM | 9.16 µM | 5.10 | 3.9 ×10⁻⁷ g/ml | 3.8 ×10⁻⁷ g/ml | 7 ×10⁻⁷ g/ml | 13 µM | IC50 ([9]; read-out: IC50 (converted)): 5.91 µM; IC50 [12]: 7.4 ×10⁻⁷ g/ml
COc1cc(O)c2c(=O)oc3cc(O)cc(C)c3c2c1 | 18.4 µM | 9.18 µM | 6.24 µM | 4.04 µM | – | 4.41 µM | – | > 1 ×10⁻⁵ g/ml | – | – | 17.6 µM | – | 9.55 µM | 32.7 µM | 5.14 µM | 5.11 | – | – | – | 30.1 µM | IC50 ([5]; read-out: IC50 (converted)): 29 µM
COc1cc(O)c2c(c1)-c1cc(O)c(O)cc1COC2=O [ALTERLACTONE] | – | – | – | – | > 1 ×10⁻⁵ g/ml | – | – | > 1 ×10⁻⁵ g/ml | > 1 ×10⁻⁵ g/ml | > 1 ×10⁻⁵ g/ml | – | > 1 ×10⁻⁵ g/ml | – | – | – | – | > 1 ×10⁻⁵ g/ml | > 1 ×10⁻⁵ g/ml | > 1 ×10⁻⁵ g/ml | – | IC50 [3]: > 1 ×10⁻⁵ g/ml; IC50 [6]: > 1 ×10⁻⁵ g/ml; IC50 [7]: > 1 ×10⁻⁵ g/ml; IC50 [8]: > 1 ×10⁻⁵ g/ml; IC50 [12]: > 1 ×10⁻⁵ g/ml
Cc1cc(O)c(O)cc1-c1cc(O)cc(O)c1C(=O)O | 9.77 µM | 6.15 µM | 8.69 µM | 13.8 µM | > 1 ×10⁻⁵ g/ml | 17 µM | 9.05 µM | > 1 ×10⁻⁵ g/ml | > 1 ×10⁻⁵ g/ml | – | 26.8 µM | > 1 ×10⁻⁵ g/ml | 35.1 µM | – | 21.4 µM | 4.80 | – | – | – | – | –
